Assay outcomes: PubChem, several laboratories
CYP2C19 inhib: blockers of cytochrome P450 2C19 activity – biochemical, luminescence, ADME assay, primary screen; 96,000 tested, 21% active; inhibition, % at 5 µM; CYP2C19 Supersomes, luciferin-H EGE luminescence, 30 min;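 active means CYP2C19 inhibition above a set limit at 5 µM in the primary screen, cut at about 50% in these data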
Target sequence (P33261 whole entry, looked up): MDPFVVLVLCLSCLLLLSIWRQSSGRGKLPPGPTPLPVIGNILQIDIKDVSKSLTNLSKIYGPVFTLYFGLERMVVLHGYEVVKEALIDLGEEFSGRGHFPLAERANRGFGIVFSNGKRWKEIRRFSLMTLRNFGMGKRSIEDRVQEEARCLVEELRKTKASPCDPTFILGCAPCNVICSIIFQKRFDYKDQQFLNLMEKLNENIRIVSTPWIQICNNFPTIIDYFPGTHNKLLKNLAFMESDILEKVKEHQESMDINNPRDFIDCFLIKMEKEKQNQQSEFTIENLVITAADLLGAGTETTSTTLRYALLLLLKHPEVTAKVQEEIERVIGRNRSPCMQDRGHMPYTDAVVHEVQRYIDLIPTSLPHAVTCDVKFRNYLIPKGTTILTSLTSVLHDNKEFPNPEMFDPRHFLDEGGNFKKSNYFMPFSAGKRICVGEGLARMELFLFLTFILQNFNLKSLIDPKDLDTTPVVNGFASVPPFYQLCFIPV
Rev-RRE block: HIV-1 Rev-RRE binding inhibitors, primary screen, biochemical, FRET, protein-RNA interaction. P05866. Rev peptide-RRE RNA binding. inhibition, % at 8 µM. 97,000 tested, 0.79% active. AID 704, 2007;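 active means inhibition above the screen-wide mean plus 3 SD, cut at about 35% in these data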
Target sequence (P05866 whole entry, looked up): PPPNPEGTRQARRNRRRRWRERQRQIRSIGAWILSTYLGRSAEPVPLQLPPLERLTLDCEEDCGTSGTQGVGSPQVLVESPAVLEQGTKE
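Test system: Cy5-tagged RRE RNA duplex with fluorescein-tagged Rev peptide | Read-out: % inhibition of FRET ratio versus controls | Probe or stimulus: Labelled Rev peptide | Incubation: 5 min RNA-compound premix plus 15 min binding step, 25 °C | Technique: FRET fluorescence readout | Benchmarks: DMSO low control, neomycin B high control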
Cav3 T inh: Cav3.2 calcium influx blockers – cell-based, Fluo-4 calcium fluorescence, FDSS, MLSMR library, primary screen; Voltage-dependent T-type calcium channel subunit alpha-1H (Homo sapiens), O95180; Cav3.2-expressing cells; active compounds read low; B-score at 10 µM; 100,000 tested, 4% active; AID 449739, 2010;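 active means single-dose well whose peak fluorescence ratio is a statistical outlier from its plate by either plate-standardised score or position-corrected B-score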
CYP2C9 act: human CYP2C9 activators, primary screen, biochemical, luminescence; recombinant CYP2C9, luciferin-H conversion; active compounds read high; factor 1 = untreated enzyme, 0 = blocked; activation factor at 5 µM; 96,000 tested, 1.4% active; Cytochrome P450 2C9 (Homo sapiens), P11712;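 active means activation factor of 2 or more for CYP2C9 at a 5 µM dose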
CYP2C19 act: human CYP2C19 activators, primary screen, biochemical, luminescence; recombinant CYP2C19, luciferin-H EGE luminescence; active compounds read high; 0 = fully inhibited enzyme, 1 = untreated enzyme; activation factor at 5 µM; 96,000 tested, under 10 active;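 active means activation factor of at least 2 at 5 µM in the primary screen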
CYP2C9 inh: blockers of cytochrome P450 2C9 activity – biochemical, luminescence, ADME assay, primary screen; P11712; CYP2C9 Supersomes, luciferin-H conversion; 96,000 tested, 20% active; inhibition, % at 5 µM;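 active means blocking of liver enzyme CYP2C9 beyond about 50% at 5 µM, limit read from the data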
A number is an active result. An excerpt weighted towards active compounds, which were near 27% of everything screened.

How did Clc1ccc(-c2cnc(Oc3ccccc3)nc2)cc1 do in these assays?
CYP2C19 inhib: inactive; Rev-RRE block: inactive; Cav3 T inh: inactive; CYP2C9 act: inactive; CYP2C19 act: inactive; CYP2C9 inh: inactive

How did Fc1ccc(-c2ccnc3nc(N4CCOCC4)nn23)cc1 do in these assays?
CYP2C19 inhib: inactive; Rev-RRE block: inactive; Cav3 T inh: inactive; CYP2C9 act: inactive; CYP2C19 act: inactive; CYP2C9 inh: inactive

How did O=C1c2ccccc2C(Nc2ccccc2)N1c1cccnc1 (configuration not stated) do in these assays?
CYP2C19 inhib: 70; Rev-RRE block: inactive; Cav3 T inh: inactive; CYP2C9 act: inactive; CYP2C19 act: inactive; CYP2C9 inh: inactive

Results for COc1ccccc1N1CCN(C(=O)CCNS(=O)(=O)c2ccc3c(c2)CCC(=O)N3)CC1 ?
CYP2C19 inhib: inactive; Rev-RRE block: inactive; Cav3 T inh: inactive; CYP2C9 act: inactive; CYP2C19 act: inactive; CYP2C9 inh: inactive

How did CCOC(=O)CN(C(=O)CSc1nnc(CNc2ccc(F)cc2)n1C)c1ccccc1 do in these assays?
CYP2C19 inhib: inactive; Rev-RRE block: inactive; Cav3 T inh: inactive; CYP2C9 act: inactive; CYP2C19 act: inactive; CYP2C9 inh: inactive

How did O=C(CC1N=C2c3ccccc3N=C(SCc3ccc(Cl)cc3)N2C1=O)NCc1ccco1 (configuration not stated) do in these assays?
CYP2C19 inhib: inactive; Rev-RRE block: inactive; Cav3 T inh: inactive; CYP2C9 act: inactive; CYP2C19 act: inactive; CYP2C9 inh: 72

Results for Cc1ccc2nc(NC(=O)CN(C)S(=O)(=O)c3ccc(Br)s3)sc2c1 ?
CYP2C19 inhib: inactive; Rev-RRE block: inactive; CYP2C9 act: inactive; CYP2C19 act: inactive; CYP2C9 inh: inactive

How did CC(C)CCNc1ncnc2c1nnn2Cc1ccccc1Cl do in these assays?
CYP2C19 inhib: inactive; Cav3 T inh: inactive; CYP2C9 act: 2.4; CYP2C19 act: inactive; CYP2C9 inh: inactive

What do the screens show for `COc1cc(C)nc(OCCNC(=O)COc2ccc(Cl)cc2Cl)n1`?
CYP2C19 inhib: 73; Rev-RRE block: inactive; Cav3 T inh: inactive; CYP2C9 act: inactive; CYP2C19 act: inactive; CYP2C9 inh: 63

How did O=C(Nc1nnc(-c2cccs2)o1)c1ccco1 do in these assays?
CYP2C19 inhib: inactive; Rev-RRE block: inactive; Cav3 T inh: inactive; CYP2C9 act: inactive; CYP2C19 act: inactive; CYP2C9 inh: inactive

Results for COc1ccccc1N1CCN(CCCOc2ccc(F)cc2)CC1 ?
CYP2C19 inhib: inactive; Rev-RRE block: inactive; Cav3 T inh: inactive; CYP2C9 act: inactive; CYP2C19 act: inactive; CYP2C9 inh: inactive

How did Cc1ccc(OCc2nnc(SCC(=O)c3ccccc3)n2-c2ccccc2)cc1 do in these assays?
Rev-RRE block: inactive; Cav3 T inh: -4.36

Results for CCCCn1c(NC(=O)c2ccccc2)c(C#N)c2nc3ccccc3nc21 ?
CYP2C19 inhib: inactive; Rev-RRE block: 50; CYP2C9 act: inactive; CYP2C19 act: inactive; CYP2C9 inh: 81

What do the screens show for `CN(C)c1ccc(P(=O)(OC2CCCCC2)C(O)c2cccnc2)cc1` (configuration not stated)?
CYP2C19 inhib: inactive; Rev-RRE block: inactive; Cav3 T inh: inactive; CYP2C9 act: inactive; CYP2C19 act: inactive; CYP2C9 inh: inactive

What do the screens show for `CC(=O)NC1C(=O)Nc2c(C)cc(C)cc21` (configuration not stated)?
CYP2C19 inhib: inactive; Rev-RRE block: inactive; Cav3 T inh: inactive; CYP2C9 act: inactive; CYP2C19 act: inactive; CYP2C9 inh: inactive

How did CCOC(=O)N1CCN(C(=O)CN(Cc2ccccc2)S(=O)(=O)c2ccc(OC)c(Cl)c2)CC1 do in these assays?
CYP2C19 inhib: 89; Rev-RRE block: inactive; Cav3 T inh: inactive; CYP2C9 act: inactive; CYP2C19 act: inactive; CYP2C9 inh: 55

How did COC1(c2cc(-c3ccccc3)nc(N)n2)CCCCC1 do in these assays?
CYP2C19 inhib: 53; Rev-RRE block: inactive; Cav3 T inh: inactive; CYP2C9 act: inactive; CYP2C19 act: inactive; CYP2C9 inh: inactive

What do the screens show for `COc1ccc(C)cc1-n1nnnc1SC/C(O)=C(\C#N)c1nc2ccccc2[nH]1`?
CYP2C19 inhib: inactive; Rev-RRE block: inactive; Cav3 T inh: inactive; CYP2C9 act: inactive; CYP2C19 act: inactive; CYP2C9 inh: inactive

Results for CC1(c2nnc(Cc3ccccc3)o2)CC(c2ccncc2)=NO1 (configuration not stated) ?
Cav3 T inh: inactive

What do the screens show for `COC(=O)C(C)Sc1nc2c(cnn2-c2ccccc2)c(=O)[nH]1` (configuration not stated)?
CYP2C19 inhib: inactive; Rev-RRE block: inactive; Cav3 T inh: inactive; CYP2C9 act: inactive; CYP2C19 act: inactive; CYP2C9 inh: inactive

Results for CC(C)Sc1nnc(-c2c[nH]c3ccccc23)n1C ?
CYP2C19 inhib: 68; Rev-RRE block: inactive; Cav3 T inh: inactive; CYP2C9 act: inactive; CYP2C19 act: inactive; CYP2C9 inh: inactive

How did CCn1c(COc2ccccc2)nnc1SCC(=O)NC1CCCCC1 do in these assays?
CYP2C19 inhib: inactive; Rev-RRE block: inactive; Cav3 T inh: inactive; CYP2C9 act: inactive; CYP2C19 act: inactive; CYP2C9 inh: inactive

Results for COc1ccc(CN(CCN(C)C)Cc2ccccc2)c(OC)c1 ?
CYP2C19 inhib: 82; Rev-RRE block: inactive; Cav3 T inh: inactive; CYP2C9 act: inactive; CYP2C19 act: inactive; CYP2C9 inh: inactive

Results for COc1ccc(Br)cc1C(=O)Nc1cccc(-c2nnc(-c3ccco3)o2)c1 ?
Rev-RRE block: inactive; Cav3 T inh: inactive

Results for COC(=O)c1ccc(Cn2nc(C(F)(F)F)cc2C)cc1 ?
CYP2C19 inhib: 69; Rev-RRE block: inactive; Cav3 T inh: inactive; CYP2C9 act: inactive; CYP2C19 act: inactive; CYP2C9 inh: inactive

How did CC(C)CCn1c(N2CCN(Cc3ccccc3)CC2)nc2c1c(=O)[nH]c(=O)n2C do in these assays?
CYP2C19 inhib: 77; Rev-RRE block: inactive; CYP2C9 act: inactive; CYP2C19 act: inactive; CYP2C9 inh: 76

What do the screens show for `Cn1c(=O)cc(OCCCC(=O)NCc2ccc3c(c2)OCO3)c2ccccc21`?
CYP2C19 inhib: inactive; Rev-RRE block: inactive; Cav3 T inh: inactive; CYP2C9 act: inactive; CYP2C19 act: inactive; CYP2C9 inh: inactive
